Assay results from ChEMBL document CHEMBL4342471, “Discovery of Thieno[2,3-d]pyrimidine-Based Hydroxamic Acid Derivatives as Bromodomain-Containing Protein 4/Histone Deacetylase Dual Inhibitors Induce Autophagic Cell Death in Colorectal Carcinoma Cells” (J Med Chem, 2020).
Active and inactive are the calls of the source. The rule behind the calls is not given here.

Tests used:
[1] = test system: HCT-116; experiment: Induction of apoptosis in human HCT116 cells assessed as late apoptotic cells at 0.2 uM by Annexin-V FITC/propidium iodide staining-based flow cytometry (reference value: 3.51 %); format: functional
[2] = target: Histone deacetylase 8 (Homo sapiens, UniProt Q9BY41); experiment: Inhibition of HDAC8 (unknown origin) using biotinylated histone H3 KAc peptide (1 to 21 residues) as substrate by HTRF assay
Sequence of Histone deacetylase 8 (Q9BY41 whole entry, the tested form may be a part): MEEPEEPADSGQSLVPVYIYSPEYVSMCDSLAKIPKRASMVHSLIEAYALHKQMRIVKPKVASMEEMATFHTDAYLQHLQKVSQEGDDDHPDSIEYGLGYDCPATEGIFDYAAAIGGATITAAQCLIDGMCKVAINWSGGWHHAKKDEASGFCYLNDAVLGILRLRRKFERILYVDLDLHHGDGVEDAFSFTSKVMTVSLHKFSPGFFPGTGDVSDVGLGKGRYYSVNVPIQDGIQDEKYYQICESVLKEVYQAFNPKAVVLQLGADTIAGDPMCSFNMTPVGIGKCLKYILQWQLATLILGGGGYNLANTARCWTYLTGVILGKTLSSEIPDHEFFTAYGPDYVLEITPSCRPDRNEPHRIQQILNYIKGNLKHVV

[3] = target: Histone deacetylase 3 (Homo sapiens, UniProt O15379); experiment: Inhibition of HDAC3 (unknown origin) using biotinylated histone H3 KAc peptide (1 to 21 residues) as substrate by HTRF assay
Sequence of Histone deacetylase 3 (O15379 whole entry, the tested form may be a part): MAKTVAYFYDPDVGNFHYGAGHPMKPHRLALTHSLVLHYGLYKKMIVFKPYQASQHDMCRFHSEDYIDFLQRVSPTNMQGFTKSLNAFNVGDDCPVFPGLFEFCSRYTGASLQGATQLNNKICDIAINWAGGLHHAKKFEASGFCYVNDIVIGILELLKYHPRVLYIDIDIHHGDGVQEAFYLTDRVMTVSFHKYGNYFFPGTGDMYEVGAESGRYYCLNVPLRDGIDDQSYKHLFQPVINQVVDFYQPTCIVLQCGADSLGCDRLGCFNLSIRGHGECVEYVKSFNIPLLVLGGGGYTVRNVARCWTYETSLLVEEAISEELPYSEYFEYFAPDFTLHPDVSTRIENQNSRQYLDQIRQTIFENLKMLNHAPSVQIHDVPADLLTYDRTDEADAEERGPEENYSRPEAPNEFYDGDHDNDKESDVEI

[4] = target: T1, Protein deacetylase HDAC6 (Homo sapiens, UniProt Q9UBN7); experiment: Inhibition of HDAC6 (unknown origin) using biotinylated histone H3 KAc peptide (1 to 21 residues) as substrate by HTRF assay
T1 sequence (Q9UBN7 whole entry): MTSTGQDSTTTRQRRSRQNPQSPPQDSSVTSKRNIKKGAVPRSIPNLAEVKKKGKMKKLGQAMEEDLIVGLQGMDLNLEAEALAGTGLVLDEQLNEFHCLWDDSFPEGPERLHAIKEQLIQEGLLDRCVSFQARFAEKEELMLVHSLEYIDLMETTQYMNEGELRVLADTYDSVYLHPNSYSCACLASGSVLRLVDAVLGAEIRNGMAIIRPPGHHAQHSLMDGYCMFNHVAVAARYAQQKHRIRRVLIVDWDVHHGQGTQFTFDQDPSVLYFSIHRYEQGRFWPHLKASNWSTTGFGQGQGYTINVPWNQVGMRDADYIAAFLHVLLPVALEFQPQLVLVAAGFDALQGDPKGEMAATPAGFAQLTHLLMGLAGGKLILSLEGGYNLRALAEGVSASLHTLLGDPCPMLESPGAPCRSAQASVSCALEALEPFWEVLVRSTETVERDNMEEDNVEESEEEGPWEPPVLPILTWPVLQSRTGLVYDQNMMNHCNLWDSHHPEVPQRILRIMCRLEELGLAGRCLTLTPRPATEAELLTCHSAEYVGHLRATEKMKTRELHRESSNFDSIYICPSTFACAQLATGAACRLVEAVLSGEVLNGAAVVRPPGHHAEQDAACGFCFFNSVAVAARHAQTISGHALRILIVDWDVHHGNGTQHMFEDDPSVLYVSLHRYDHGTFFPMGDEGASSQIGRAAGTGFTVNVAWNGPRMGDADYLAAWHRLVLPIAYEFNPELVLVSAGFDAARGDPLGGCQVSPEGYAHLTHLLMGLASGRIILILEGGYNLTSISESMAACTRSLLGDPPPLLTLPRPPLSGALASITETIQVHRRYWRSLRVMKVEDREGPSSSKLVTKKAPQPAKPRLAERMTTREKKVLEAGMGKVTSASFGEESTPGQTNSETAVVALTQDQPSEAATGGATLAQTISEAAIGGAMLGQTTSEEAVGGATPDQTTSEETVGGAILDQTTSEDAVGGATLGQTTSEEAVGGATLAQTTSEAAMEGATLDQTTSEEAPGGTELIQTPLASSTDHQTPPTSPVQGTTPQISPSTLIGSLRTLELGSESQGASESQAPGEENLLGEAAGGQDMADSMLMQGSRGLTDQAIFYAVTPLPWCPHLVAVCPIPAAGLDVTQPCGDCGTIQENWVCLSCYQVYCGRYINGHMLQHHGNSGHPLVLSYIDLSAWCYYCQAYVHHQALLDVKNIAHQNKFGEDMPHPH

[5] = test system: Mus musculus; experiment: In vivo inhibition of BRD4 in BALB/cAnNCrl mouse xenografted with human HCT116 cells assessed as decrease in c-Myc expression in tumor tissue at 15 to 30 mg/kg, po administered on day 1 to day 19 measured on day 19 by immunohistochemical analysis; format: functional, organism-based
Procedure, shortened: (§1)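 HCT-116 xenograft mice were dosed orally at 15 or 30 mg/kg, or 30 mg/kg for reference agents, for 19 days, with vehicle or saline controls. Tumor sections were stained for Ki-67, c-Myc, Ac-H3, BRD4, LC3-II, LIFR and p-STAT3 by immunohistochemistry, and TUNEL staining was used as the apoptosis marker.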

[6] = test system: Mus musculus; experiment: Downregulation of Ki67 expression in tumor tissue of BALB/cAnNCrl mouse xenografted with human HCT116 cells at 15 to 30 mg/kg, po administered on day 1 to day 19 measured on day 19 by Ki67-staining based immunohistochemical analysis; format: functional, organism-based; procedure, shortened: as §1

- IC50 [2]: 167 nM
- IC50 [3]: 75 nM
- IC50 [4]: 73 nM
SMILES: Cc1cc(-c2nc3sc4c(c3c(=O)[nH]2)CCN(C)C4)cc(C)c1OCCCCCC(=O)NO
- Activity [1]: 23%
- inhibition [5]: Active
- inhibition [6]: Active
